The list is not random: actives were taken first. Their share in the collection is about 1.9%.
M4 ag: CHRM4 agonism in calcium assay; P08173; actives 0.14% (n = 360,000); activation, % at 3 µM; CHO-K1 hM4/Gqi5, Fluo-8 calcium fluorescence; vehicle 0%, full acetylcholine response 100%;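 active = activation above the run mean over all test wells plus 3 SD, cut at about 32% in these data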;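 also: peak over basal fluorescence ratio per well then scaled between controls; 0% = DMSO wells and 100% = acetylcholine at EC100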
CHRM5 PAM: CHRM5 positive allosteric modulation | activation, % at 3 µM | CHO-K1 hM5, Fluo-8 calcium, ACh EC20 PAM; 0% = ACh EC20, 100% = ACh EC100 | actives 0.3% (n = 360,000) | P08912;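 active = activation above the run cutoff, the mean activation of all test compounds plus 3 SD, cut at about 18% in these data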
Target sequence (P08912 whole entry, looked up): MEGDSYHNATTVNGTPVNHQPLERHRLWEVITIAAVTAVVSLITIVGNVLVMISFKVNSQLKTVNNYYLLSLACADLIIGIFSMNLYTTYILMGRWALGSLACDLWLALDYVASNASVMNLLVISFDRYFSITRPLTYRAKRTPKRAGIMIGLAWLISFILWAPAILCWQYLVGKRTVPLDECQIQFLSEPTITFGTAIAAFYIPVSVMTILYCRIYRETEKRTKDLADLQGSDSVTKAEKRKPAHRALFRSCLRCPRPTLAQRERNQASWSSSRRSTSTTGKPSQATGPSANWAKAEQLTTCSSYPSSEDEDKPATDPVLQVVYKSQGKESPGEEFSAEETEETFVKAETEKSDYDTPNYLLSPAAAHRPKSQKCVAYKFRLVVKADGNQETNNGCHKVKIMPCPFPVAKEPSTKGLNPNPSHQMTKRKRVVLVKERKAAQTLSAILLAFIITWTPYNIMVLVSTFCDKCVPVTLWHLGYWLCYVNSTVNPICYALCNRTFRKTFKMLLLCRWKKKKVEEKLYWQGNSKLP
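Assay system: CHO-K1 hM5 cells. Also added: acetylcholine at EC20 concentration, added after compound. Dosing: 3 µM, single dose. Times: compound preincubation 140 s before EC20 acetylcholine addition. Signal: Fluo-8 calcium fluorescence. Measure: % activation relative to EC20 and EC100 ACh responses. Repeats: singlicate, one well per test compound.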
M4 PAM: CHRM4 positive allosteric modulation; P08173; CHO-K1 hM4/Gqi5, Fluo-8 calcium fluorescence, ACh EC20; 0% = ACh EC20, 100% = maximal ACh; actives 0.4% (n = 360,000); AID 624126; activation, % at 3 µM;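 active = activation above its plate's cutoff, the mean activation of sample wells plus 3 SD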
CHRM4 antagonist: CHRM4 antagonism in calcium assay | actives 0.73% (n = 360,000) | P08173 | inhibition, % at 3 µM | CHO-hM4 cells, ACh EC80, Fluo-8 calcium fluorescence | AID 624125;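 active = inhibition above its plate's cutoff, the mean inhibition of sample wells plus 3 SD, cut at about 27% in these data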;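 also: 0% = acetylcholine EC80 with DMSO and 100% = DMSO without agonist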
M5 ag: CHRM5 agonism in calcium assay. P08912. AID 624037. actives 0.19% (n = 360,000). activation, % at 3 µM. CHO-K1 hM5 cells, Fluo-8 calcium fluorescence; 0% DMSO wells, 100% maximal acetylcholine response;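 active = activation above the run's mean over test compounds plus 3 SD, cut at about 23% in these data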;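 also: signal is peak over basal fluorescence ratio across the kinetic read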
CHRM5 antagonist: antagonists of human muscarinic M5 receptor (CHRM5); P08912; CHO-hM5 cells, Fluo-8 calcium fluorescence, ACh EC80; inhibition, % at 3 µM; actives 0.59% (n = 360,000); AID 624040;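 active = inhibition above a per-plate cutoff, the mean of that plate's test compounds plus 3 SD, cut at about 27% in these data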;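 also: 0% = acetylcholine EC80 with DMSO and 100% = DMSO without agonist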
* marks the source's active call; other numbers are inactive results.

SMILES | M4 ag | CHRM5 PAM | M4 PAM | CHRM4 antagonist | M5 ag | CHRM5 antagonist
Cc1cccc(N2C(=O)c3ccc(C(=O)Nc4c[nH]c(=O)[nH]c4=O)cc3C2=O)c1 | 1 | 6 | 16 | 27* | -1 | -5
NS(=O)(=O)c1ccc(NC(=S)NCCc2ccccc2)cc1 | 1 | -6 | -2 | 0 | -1 | 9
CCCCCCCNC(=O)C1(CC2CC(c3ccc(Cl)cc3)=NO2)CCN(C(=O)c2cc(OCC)c(OCC)c(OCC)c2)CC1 (stereo unspecified) | 1 | 3 | 2 | -12 | 0 | 7
COc1ccc(-c2csc(C(C)(O)c3ccccc3)n2)cc1OC (stereo unspecified) | 2 | 2 | 6 | -6 | -1 | -5
Cc1c(Br)c([N+](=O)[O-])nn1C(C)C(=O)N1CCc2ccccc2C1 (stereo unspecified) | 1 | -13 | -14 | 55* | -8 | 21
CCOc1ccccc1NC(=O)CSc1nnc(NC(=O)c2ccco2)s1 | 1 | 10 | 22* | 2 | -1 | -16
CC1CCc2c(nc3nc[nH]n3c2=O)C1 (stereo unspecified) | -1 | 4 | 14 | 9 | 2 | -9
CCOc1ccc(-c2ccc(C3=CC(=O)C[C@H](c4ccc(F)cc4)C3)cc2)cc1 | 0 | 3 | 8 | -7 | 3 | -5
CC(=O)Nc1ccc(S(=O)(=O)Nc2cccc3cccnc23)cc1 | 6 | -3 | -6 | 10 | 1 | 5
Cc1nc2nc(-c3ccccc3)cn2nc1C | 1 | 0 | 18* | -17 | 2 | -9
Cc1ccccc1OCCCN1C(=O)C(=O)c2cccc(C)c21 | 18 | -3 | -8 | -4 | 26* | 1
Cc1nc(NC(=O)C(C)(C)C)sc1C(=O)Cn1cc(-c2ccc(C(C)(C)C)cc2)nn1 | 1 | 3 | 1 | 1 | 2 | 3
CCN(CC(=O)Nc1c(F)cccc1F)C(=O)c1ccc2c(c1)OCCO2 | 2 | 2 | 37* | -21 | 1 | 1
N#Cc1c2c(c(-n3cnc4ccccc43)n3c1nc1ccccc13)CCC2 | 0 | 47* | -1 | -10 | -1 | 31*
CCN(CC)c1ccc(C2C(C(=O)OC)=C(C)NC(C)=C2C(=O)OC)cc1 | 0 | -17 | -18 | 14 | -8 | 8
Cc1ccc(S(=O)(=O)N2CCN(C(=O)C3CCN(c4ncnc5sc(C)c(C)c45)CC3)CC2)c(C)c1 | 3 | 5 | 26* | -4 | 3 | 0
CN1CCN(CC#CC(C)(O)C2CC3C=CC2C3)CC1 (stereo unspecified) | 0 | -3 | 1 | 5 | -8 | -1
CC(=O)Nc1ccc(NC(=O)CNC(=O)c2sc3ccccc3c2Cl)cc1 | 0 | 1 | 6 | -8 | 3 | 3
CCCCC[C@@H](C)N1C[C@H](COCc2ccccc2)Oc2cc(N3CCC[C@H]3COC)ccc2S1(=O)=O | 0 | 3 | 4 | 2 | -1 | -8
O=c1oc2c(CN3CCCCC3)c(O)ccc2c2c1CCCC2 | 0 | -19 | -14 | 35* | -6 | 6
COc1ccc(C(O)(CCN2CCCCC2)C2CCCCC2)cc1 (stereo unspecified) | 0 | -23 | -20 | 75* | -11 | 64*
NC1=NC(=O)CC(C(=O)NCc2ccccc2)S1 (stereo unspecified) | 2 | -2 | 16* | -16 | -5 | -4
CC(C)C[C@H](CO)N(Cc1ccccc1)S(=O)(=O)N(Cc1ccccc1)[C@@H](CO)CC(C)C | 11 | -19 | -11 | 34* | 4 | 13
CN(CCC#N)C(=O)CSc1nnc(-c2c[nH]c3ccccc23)o1 | 1 | -6 | 0 | 13 | -2 | 14
Cc1cc(C)c2c(N)c(C(=O)NC3CCCC3)sc2n1 | 36* | -9 | 52* | 61* | -3 | -3
SMILES | M4 ag | CHRM5 PAM | M4 PAM | CHRM4 antagonist | M5 ag | CHRM5 antagonist
c1ccc(COc2ccc(OCCCN3CCCC3)cc2)cc1 | 4 | -17 | -25 | 9 | -5 | 9
CN1CCC(=C2c3ccccc3C=Cc3ccccc32)CC1 | 6 | -18 | -19 | 100* | 1 | 99*
O=C(c1ccc(COc2ccccc2Cl)o1)N1N=C(C(F)F)CC1(O)C(F)F (stereo unspecified) | 1 | -15 | -16 | 12 | -8 | 13
CN1CCN(C2=Nc3ccccc3Oc3ccc(Cl)cc32)CC1 | 1 | -19 | -16 | 37* | -1 | 72*
CC(=O)[C@@]1(O)CC[C@H]2[C@@H]3C[C@H](C)C4=CC(=O)CC[C@]4(C)[C@H]3CC[C@@]21C | 2 | -3 | -11 | 33* | 0 | -4
CCN(CC)c1ccc2cc(-c3nc4ccccc4[nH]3)c(=O)oc2c1 | 552* | -29 | -19 | 25 | 119* | 36*
O=C(CCNC(=O)c1ccc(Cl)cc1)Nc1cc(C(F)(F)F)ccc1N1CCOCC1 | 1 | -3 | 1 | -20 | 0 | 1
CN(Cc1ccc(OC(F)F)cc1)C(=O)c1cccc(S(=O)(=O)N2CCN(Cc3ccccc3)CC2)c1 | 19 | -23 | -13 | 15 | 2 | 26
O=C(Nc1nnc(C23CC4CC(CC(C4)C2)C3)s1)c1ccc(N2C(=O)CCC2=O)cc1 | 1 | -20 | -16 | 60* | 0 | 13
CCCCCn1c(CNC(=O)CC)nc2ccccc21 | 1 | -10 | 1 | 3 | 43* | -2
O=[N+]([O-])c1cccc(COc2ccc(CN3CCCC3)cc2)c1 | 2 | -13 | -13 | 28* | -4 | 6
O=c1c(O)c(-c2cccs2)oc2ccc(Cl)cc12 | 344* | -22 | -18 | 32* | 66* | 31*
CCc1nc2ccccc2c(C(=O)OCC(=O)N(CCOC)c2c(N)n(Cc3ccccc3)c(=O)[nH]c2=O)c1C | 2 | -4 | 15 | -19 | 0 | -3
COc1ccc(CCNC(=O)C2CC2)cc1OC | 0 | 0 | 0 | -5 | 3 | 6
CCOC(=O)c1c(C)[nH]c(C(=O)CN2C(=O)C(=O)N(CC(C)C)C2=O)c1C | 7 | -11 | -1 | -6 | 0 | -22
Cc1nc(N)sc1C(=O)N/N=C/c1cccnc1 | 0 | 19* | 2 | 4 | 3 | -8
CN1/C(=C\C(=O)c2ccco2)C(C)(C)c2ccccc21 | 10 | -14 | -20 | 37* | 4 | 44*
O=C(C(=Cc1ccccc1)CN1CCCCC1)c1ccccc1 | 0 | -36 | -9 | 29* | -12 | 17
C=C1CC2C(CCC3(C)C2CCC3(O)C(C)=O)C2(C)CCC(=O)C=C12 (stereo unspecified) | 1 | 3 | -5 | 4 | -2 | -6
COc1ccccc1CNC(=O)CNC(=O)c1ccc(Br)o1 | 1 | 7 | 6 | -6 | 0 | -14
O=C(OCC(=O)N1CCc2ccccc21)C1=COCCO1 | -1 | 6 | 29* | 10 | 2 | -9
